Here are results for one compound from ChEMBL document CHEMBL1671683, “Activity of linezolid in an in vitro pharmacokinetic-pharmacodynamic model using different dosages and Staphylococcus aureus and Enterococcus faecalis strains with and without a hypermutator phenotype” (Antimicrob Agents Chemother, 2010).

The subject of data set [1] is Staphylococcus aureus. The data set is described as follows: Bactericidal activity against 2 hrs peripheral compartment culture samples of Staphylococcus aureus RN4220 in two-compartment pharmacokinetic/pharmacodynamic model assessed as effect on bacterial count at 600 mg, bid administered as 0.5 hr infusion. In kind it is functional. A digest of the protocol:
(§1)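 An 18-h culture concentrated 50-fold was injected into the peripheral compartment 3 h pre-sampling (~10^8 CFU/ml E. faecalis, 10^9 S. aureus). Counts came from dilution plating (detection limit 2–3 log10 CFU/ml), expressed as Δlog CFU/ml from treatment start. Run in duplicate.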

Data set [2] concerns Enterococcus faecalis. The data set is described as follows: AUBC (0 to 24 hrs) in Enterococcus faecalis Ef1497 MutM3 in two-compartment pharmacokinetic/pharmacodynamic model at 600 mg, bid administered as 0.5 hr infusion for 2 days. In kind it is functional. A digest of the protocol:
(§2)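 Hollow-fibre two-compartment model in cation-adjusted, protein-free MH broth at 37°C. Human total-plasma linezolid profile simulated as 0.5-h infusion every 12 h for 48 h. Concentrated 18-h culture injected into the peripheral compartment 3 h before first sample, giving about 10^8 (E. faecalis) or 10^9 (S. aureus) CFU/ml. Viable counts by dilution plating over 0–24 h. Area indices calculated versus growth control curve. Duplicate runs.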

Data set [3] concerns Enterococcus faecalis. Nature of the data set: Bactericidal activity against 12 hrs peripheral compartment culture samples of Enterococcus faecalis ATCC 29212 in two-compartment pharmacokinetic/pharmacodynamic model assessed as effect on bacterial count at 200 mg, bid administered as 0.5 hr infusion. It is filed as functional. A digest of the protocol: (§3)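 Two-compartment hollow-fibre model in cation-adjusted, protein-free MH broth, 37°C. Linezolid given as simulated 0.5-h infusion twice daily. Inoculum grown 18 h, concentrated 50-fold and placed in the peripheral compartment 3 h before t0. Peripheral samples at set times counted by dilution plating. First 10-fold dilution not plated, limiting detection to 2–3 log10 CFU/ml. Δlog CFU/ml taken from t0 count. Duplicates.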

The test system of data set [4] is Enterococcus faecalis. Nature of the data set: T>MIC in Enterococcus faecalis Ef1497 in two-compartment pharmacokinetic/pharmacodynamic model at 800 mg, bid administered as 0.5 hr infusion for 2 days. In kind it is functional.
Data set [5] concerns Staphylococcus aureus. The data set is described as follows: Bactericidal activity against 0.5 hrs peripheral compartment culture samples of Staphylococcus aureus RN4220 MutS2 in two-compartment pharmacokinetic/pharmacodynamic model assessed as effect on bacterial count at 600 mg, bid administered as 0.5 hr infusion. It is filed as functional. A digest of the protocol: as §3

Data set [6] concerns Staphylococcus aureus. The data set is described as follows: Bactericidal activity against 0.5 hrs peripheral compartment culture samples of Staphylococcus aureus RN4220 in two-compartment pharmacokinetic/pharmacodynamic model assessed as effect on bacterial count at 600 mg, bid administered as 0.5 hr infusion. In kind it is functional. A digest of the protocol:
as §3

Data set [7] in a line: Apparent volume of distribution in two-compartment pharmacokinetic/pharmacodynamic model at 800 mg, bid administered as 0.5 hr infusion over 24 hrs. In kind it is ADME, organism-based. The settings on record: in vivo, iv.
The test system of data set [8] is Enterococcus faecalis. Nature of the data set: Bactericidal activity against 1 hr peripheral compartment culture samples of Enterococcus faecalis ATCC 29212 in two-compartment pharmacokinetic/pharmacodynamic model assessed as effect on bacterial count at 200 mg, bid administered as 0.5 hr infusion. In kind it is functional. A digest of the protocol: as §3
In data set [9] the test system is Enterococcus faecalis. The data set is described as follows: Bactericidal activity against 0.5 hrs peripheral compartment culture samples of Enterococcus faecalis Ef1497 MutM3 in two-compartment pharmacokinetic/pharmacodynamic model assessed as effect on bacterial count at 200 mg, bid administered as 0.5 hr infusion. It is filed as functional. The procedure, abridged:
as §3

Data set [10] concerns Enterococcus faecalis. The data set is described as follows: AUBC (0 to 24 hrs) in Enterococcus faecalis Ef1497 in two-compartment pharmacokinetic/pharmacodynamic model at 600 mg, bid administered as 0.5 hr infusion for 2 days. It is filed as functional. The procedure, abridged:
as §2

Data set [11] has as its system Enterococcus faecalis. The data set is described as follows: Bactericidal activity against 12 hrs peripheral compartment culture samples of Enterococcus faecalis Ef1497 in two-compartment pharmacokinetic/pharmacodynamic model assessed as effect on bacterial count at 600 mg, bid administered as 0.5 hr infusion. It is filed as functional. A digest of the protocol:
as §3

A short description of the next data set: in vitro. As to conditions: two-compartment pharmacokinetic/pharmacodynamic model, iv, 200 mg.
Data set [12] concerns Enterococcus faecalis. Nature of the data set: Bactericidal activity against 14 hrs peripheral compartment culture samples of Enterococcus faecalis ATCC 29212 in two-compartment pharmacokinetic/pharmacodynamic model assessed as effect on bacterial count at 600 mg, bid administered as 0.5 hr infusion. In kind it is functional. The procedure, abridged:
as §1

Data set [13] concerns Enterococcus faecalis. The data set is described as follows: Bactericidal activity against 0.5 hrs peripheral compartment culture samples of Enterococcus faecalis ATCC 29212 in two-compartment pharmacokinetic/pharmacodynamic model assessed as effect on bacterial count at 600 mg, bid administered as 0.5 hr infusion. In kind it is functional. A digest of the protocol: as §3

Data set [14] can be described thus: Apparent volume of distribution in two-compartment pharmacokinetic/pharmacodynamic model at 200 mg, bid administered as 0.5 hrs infusion. It is filed as ADME, organism-based. The settings on record: iv.
Data set [15] can be described thus: Cmax in healthy human at 600 mg, iv, bid administered as 0.5 hr infusion. It is filed as ADME, organism-based. On the set-up: dose 600 mg, route intravenous. As to conditions: in vivo.
A short description of data set [16]: Volume of distribution at steady state in two-compartment pharmacokinetic/pharmacodynamic model at 800 mg, bid administered as 0.5 hrs infusion. In kind it is ADME, organism-based. As to conditions: iv, read-out: Vdss.
Data set [17] has as its system Staphylococcus aureus subsp. aureus RN4220. The data set is described as follows: ABBC (0 to 24 hrs) in Staphylococcus aureus RN4220 in two-compartment pharmacokinetic/pharmacodynamic model at 600 mg, bid administered as 0.5 hr infusion for 2 days. A digest of the protocol:
as §2

In data set [18] the test system is Staphylococcus aureus. The data set is described as follows: Bactericidal activity against 1 hr peripheral compartment culture samples of Staphylococcus aureus RN4220 in two-compartment pharmacokinetic/pharmacodynamic model assessed as effect on bacterial count at 600 mg, bid administered as 0.5 hr infusion. It is filed as functional. A digest of the protocol: as §3

Data set [19] concerns Enterococcus faecalis. The data set is described as follows: Bactericidal activity against 12.5 hrs peripheral compartment culture samples of Enterococcus faecalis ATCC 29212 in two-compartment pharmacokinetic/pharmacodynamic model assessed as effect on bacterial count at 200 mg, bid administered as 0.5 hr infusion. It is filed as functional. A digest of the protocol: as §1

Data set [20] relates to Staphylococcus aureus. Nature of the data set: Bactericidal activity against 48 hrs peripheral compartment culture samples of Staphylococcus aureus RN4220 in two-compartment pharmacokinetic/pharmacodynamic model assessed as effect on bacterial count at 600 mg, bid administered as 0.5 hr infusion. It is filed as functional. The procedure, abridged:
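An 18-h culture was concentrated 50-fold by centrifugation and injected into the peripheral compartment 3 h before first sampling, giving about 10^9 CFU/ml exponential growth. Linezolid was simulated as a 0.5-h infusion every 12 h. Samples taken from 0 to 48 h were counted by dilution plating on MH agar; the first 10-fold dilution was not plated (detection limit 2–3 log10 CFU/ml). Effect was expressed as Δlog CFU/ml from treatment start. Run in duplicate.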

Data set [21] relates to Enterococcus faecalis. Nature of the data set: AUBC (0 to 24 hrs) in Enterococcus faecalis Ef1497 MutM3 in two-compartment pharmacokinetic/pharmacodynamic model at 200 mg, bid administered as 0.5 hr infusion for 2 days. It is filed as functional. A digest of the protocol:
as §2

Data set [22] can be described thus: Tmax in two-compartment pharmacokinetic/pharmacodynamic model at 800 mg, bid administered as 0.5 hrs infusion. In kind it is ADME, organism-based. The settings on record: iv. A digest of the protocol:
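Two-compartment in vitro hollow-fibre model in cation-adjusted, protein-free Mueller-Hinton broth at 37°C. Human total-plasma linezolid profile simulated as 0.5-h infusion every 12 h for 48 h, computer-controlled syringe pump into central compartment. […] Peripheral samples assayed by validated HPLC-UV (quantification limit 0.39 μg/ml). Tmax read directly from concentration-time profiles. Run in duplicate.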

For data set [23], the system named is Staphylococcus aureus. The data set is described as follows: Bactericidal activity against 14 hrs peripheral compartment culture samples of Staphylococcus aureus RN4220 in two-compartment pharmacokinetic/pharmacodynamic model assessed as effect on bacterial count at 600 mg, bid administered as 0.5 hr infusion. In kind it is functional. The procedure, abridged:
as §1

Take `CC(=O)NC[C@H]1CN(c2ccc(N3CCOCC3)c(F)c2)C(=O)O1` [LINEZOLID]: the log10CFU/ml in the data set with Staphylococcus aureus [1] was -0.26; in the data set with Enterococcus faecalis [3], 0.14; in the data set with Staphylococcus aureus [5], -0.21; in the data set on Staphylococcus aureus [6], -0.04; in the data set with Enterococcus faecalis [8], 0.14; with Enterococcus faecalis [9] it was -0.009. For the same compound, the log10CFU/ml in the data set on Enterococcus faecalis [11] is listed as -0.12; in the data set on Enterococcus faecalis [12], 0.18; with Enterococcus faecalis [13], 0.04; in the data set on Staphylococcus aureus [18], -0.07; with Enterococcus faecalis [19] it was 0.26; in the data set on Staphylococcus aureus [20] it was 0.32. Moreover, in the data set with Staphylococcus aureus [23], the log10CFU/ml is -0.24. Also, the AUBC worked out at 217.1 log10CFU/ml.hr in the data set with Enterococcus faecalis [2], 215.6 log10CFU/ml.hr in the data set with Enterococcus faecalis [10] and 212.2 log10CFU/ml.hr in the data set on Enterococcus faecalis [21]. Further, the “fT>MIC” value in the data set on Enterococcus faecalis [4] stood at 80.9%. Also, the Vd was found to be 102 L in data set [7], 141 L in [14] and 104 L in data set [16]. The half-life at 0.5 h in the data set “in vitro” was 6.72 h. The Cmax in data set [15] came out at 14100 ng/mL. Also, the ABBC in data set [17] is -1.21 log10CFU/ml.hr. Moreover, the Tmax in data set [22] was found to be 0.5 h.

For orientation: half-life means the time needed for the level to fall by half in the phase considered. Low readings indicate rapid decline, high ones slow decline. The term Cmax denotes the peak of the concentration-time curve. As a reminder, the Tmax is the time from dosing to the highest level.
